Assay outcomes (PubChem)
Rpn11 inh = Rpn11 (PSMD14) deubiquitinase inhibitors, primary screen, biochemical, fluorescence polarization, uHTS | inhibition, % at 20 µM | human 26S proteasome, Ub4-pepOG fluorescence polarization; 20S core pre-blocked with epoxomicin | 360,000 tested, 0.59% active | 26S proteasome non-ATPase regulatory subunit 14 (Homo sapiens), O00487 | AID 588493, 2011;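 active means inhibition at 20 µM, scaled to each plate's controls, above about 33%, limit read from the data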
Scp-1 inhibitor = Scp-1 phosphatase inhibitors, primary screen, biochemical, colorimetric, uHTS; Carboxy-terminal domain RNA polymerase II polypeptide A small phosphatase 1 (Homo …; Recombinant Scp1, phosphopeptide, malachite green phosphate absorbance; 340,000 tested, 0.88% active; inhibition, % at 20 µM;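 active means inhibition above about 50% at 20 µM, limit read from the data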
Target sequence (Q9GZU7 76-261 limits assumed): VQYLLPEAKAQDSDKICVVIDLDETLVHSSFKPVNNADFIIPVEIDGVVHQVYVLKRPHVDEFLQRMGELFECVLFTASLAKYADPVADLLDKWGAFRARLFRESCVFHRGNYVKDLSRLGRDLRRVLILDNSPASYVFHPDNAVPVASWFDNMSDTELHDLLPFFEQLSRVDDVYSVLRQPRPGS
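assay system = SCP-1 phosphatase catalytic domain, residues 76-261 | buffer or medium = 50 mM Tris acetate pH 5.5, 0.005% Tween-20, 10 mM MgCl2 | incubation = enzyme reaction 45 min at room temperature, colour 5 min, stabilisation 30 min | signal = Phosphate-binding colour reagent, absorbance read at 630 nm | measure = % inhibition at 20 µM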
LMPTP block = LMPTP phosphatase inhibitors, primary screen, biochemical, fluorescence intensity, uHTS | Low molecular weight phosphotyrosine protein phosphatase (Homo sapiens), P24666 | recombinant LMPTP-A, OMFP fluorogenic substrate | inhibition, % at 20 µM | 360,000 tested, 0.22% active;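 active means compounds that cut the enzyme signal by at least half of the control window in the single-dose screen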
Target sequence (P24666 whole entry, looked up): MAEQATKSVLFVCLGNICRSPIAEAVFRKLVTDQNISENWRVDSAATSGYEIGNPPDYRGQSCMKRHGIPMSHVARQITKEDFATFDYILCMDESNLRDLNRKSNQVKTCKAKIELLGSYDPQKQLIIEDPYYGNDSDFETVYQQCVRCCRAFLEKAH
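Assay system: LMPTP-A, protein tyrosine phosphatase of low molecular weight / Medium: pH 6.0 Bis-Tris buffer with DTT and Triton X-100 / Schedule: 50 min enzyme reaction at room temperature, protected from light / Measured by: endpoint fluorescence intensity from OMFP dephosphorylation / Read-out basis: % inhibition relative to no-enzyme and uninhibited control wells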
DNMT1 inh = human DNMT1 methyltransferase inhibitors, primary screen, biochemical, molecular beacon, fluorescence, HinP1I cleavage, uHTS | AID 588458, 2011 | DNA (cytosine-5)-methyltransferase 1 (Homo sapiens), P26358 | 360,000 tested, 0.83% active | inhibition (reported as % activation of signal), % at 10 µM; in the data active means inhibition above about 50%
STEP block = STEP phosphatase inhibitors, primary screen, biochemical, fluorescence intensity, uHTS | inhibition, % at 20 µM | Tyrosine-protein phosphatase non-receptor type 5 (Homo sapiens), P54829 | recombinant STEP, OMFP fluorogenic substrate | 360,000 tested, 0.25% active;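 active means inhibition at 20 µM, scaled per plate between control wells, above about 37%, limit read from the data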
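System: isolated STEP enzyme; schedule: 20 min enzyme reaction at room temperature, protected from light; medium: Bis-Tris buffer pH 6.0, 2.5 mM DTT, 0.005% Tween 20; signal: fluorescence, 480/540 nm; dosing: single compound dose of 20 µM, 1% DMSO final; also added: OMFP substrate, 25 µM final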
SUMO1 PPI mod = modulators of SUMO1 protein-protein interactions, primary screen, biochemical, uHTS | 360,000 tested, 0.33% active | AID 602429, 2012 | SUMO1 binding to a labelled peptide, TR-FRET, 1 h | inhibition, % at 20 µM; in the data active means inhibition above about 37%
Target sequence (P63165 whole entry, looked up): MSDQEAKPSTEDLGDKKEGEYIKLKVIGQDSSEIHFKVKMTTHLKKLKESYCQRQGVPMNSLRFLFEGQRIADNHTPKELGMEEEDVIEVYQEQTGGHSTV
Scp1 confirm = Scp-1 phosphatase inhibitors, retest, confirmation, biochemical, colorimetric, single concentration. shares compounds with Scp-1 inhibitor. recombinant SCP-1 catalytic domain, phosphate release, malachite green absorbance. inhibition, % at 20 µM. 2,500 tested, 61% active. AID 540281, 2011
Scp-1 MG ctr = colorimetric readout interference by compounds, confirmation, artefact control for Scp-1 inhibitor project, biochemical, single concentration; shares compounds with Scp-1 inhibitor; Colorimetric interference counterscreen, malachite green absorbance 630 nm; AID 540313, 2011; 2,500 tested, under 10 active; apparent inhibition (interference), % at 20 µM;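 further: compounds added after enzyme reaction finished so only phosphate colour detection is probed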
Scp1 DSF = Scp-1 binding by thermal shift, confirmation, orthogonal assay for Scp-1 inhibitor project, biophysical, differential scanning fluorimetry. Recombinant SCP1, Sypro Orange thermal shift Tm. AID 540329, 2011. 1,500 tested, 25% active. thermal shift relative to vanadate control, % at 40 µM. shares compounds with Scp-1 inhibitor;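 active means substances whose mean melting-temperature shift, as a percentage of the reference inhibitor's shift, reaches about 5.3%, limit read from the data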
Large screens that a line does not name were inactive (follow-up assays come after a bar, where shown). Only some compounds are listed: those with a hit (about 2.3% of all), similar ones and a draw of the others.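 How the source made its calls, unless noted: active means inhibition of at least 30% at 20 µM; inactive means the rest.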

O=C(CCN1C(=O)/C(=C\C=C\c2ccccc2)SC1=S)Nc1cccc(C(=O)O)c1	Scp-1 inhibitor 85.0 | Scp1 confirm 74.9 | Scp-1 MG ctr inactive | Scp1 DSF 11.2
S=c1[nH]nc(COc2ccccc2)n1-c1ccc(Cl)cc1	Scp-1 inhibitor 51 | Scp1 confirm inactive | Scp-1 MG ctr inactive
C=C(C)C(=O)N1CC2(CC(c3cccc(NC(=O)/C=C\C=C/C)c3)=NO2)C[C@H]1C(N)=O (stereo partly specified)	Scp-1 inhibitor 52 | Scp1 confirm 55 | Scp-1 MG ctr inactive | Scp1 DSF inactive
Cc1ccc(NC(=O)c2ccc3nc[nH]c3c2)nc1	Scp-1 inhibitor 57 | Scp1 confirm 44 | Scp-1 MG ctr inactive | Scp1 DSF inactive
COc1ccccc1OCCn1c(SCC(=O)O)nc2ccccc21	Scp-1 inhibitor 62 | Scp1 confirm 50 | Scp-1 MG ctr inactive | Scp1 DSF inactive
COc1cccc(/C=C2/SC(=S)N(CCCC(=O)Nc3ccc(O)cc3)C2=O)c1	none
CC(Oc1cccc(Cl)c1)C(=O)Nc1cc(=O)n(C)c(=O)n1C (stereo unspecified)	none | Scp1 confirm inactive | Scp-1 MG ctr inactive
Cc1ccc(-c2cc(C(=O)N/N=C/c3ccc(Cl)cc3)n[nH]2)o1	Scp-1 inhibitor 65 | Scp1 confirm 88 | Scp-1 MG ctr inactive | Scp1 DSF inactive
CC(=O)Oc1ccccc1Cn1c(C)c(C(=O)NCc2ccccc2C(F)(F)F)sc1=O	none (no result: Scp-1 inhibitor)
Cn1c(NC(=O)CCc2ccccc2)cc(=O)n(C)c1=O	none | Scp1 confirm inactive | Scp-1 MG ctr inactive
CC(=O)Nc1ccc(N2C(=O)CSC2c2cccc([N+](=O)[O-])c2)cc1 (stereo unspecified)	none
O=C(Nc1nccs1)c1ccc2nccnc2c1	Scp-1 inhibitor 51.7 | Scp1 confirm 62.6 | Scp-1 MG ctr inactive | Scp1 DSF inactive
Cc1cc(-c2nnc(CCC(=O)N(C)C(C)c3cccs3)o2)no1 (stereo unspecified)	none
NC(=S)N/N=C/c1coc2ccc(Br)cc2c1=O	none (not shown: Rpn11 inh)
Cc1cccc(Nc2ncc3c(n2)CC(c2ccco2)CC3=O)c1 (stereo unspecified)	Scp-1 inhibitor 86, LMPTP block 59 | Scp1 confirm inactive | Scp-1 MG ctr inactive
CCCC1(CCC)NC(=O)N(CC(=O)Nc2ccc3c(c2)OCCO3)C1=O	none
COc1cccc(/C=N/NC(=O)CN(C)S(=O)(=O)c2ccccc2)c1OC	none
Cc1ccc(N2CC(C(=O)Nc3nnc(SCCC4OCCO4)s3)CC2=O)cc1 (stereo unspecified)	none | Scp1 confirm inactive | Scp-1 MG ctr inactive
COc1ccc(C(=O)OCCc2ccc(O)cc2)cc1	none
CC[N+](C)(CC)CCC(c1ccccc1)C1CCCCC1 (stereo unspecified)	Scp-1 inhibitor 96 | Scp1 confirm 97 | Scp-1 MG ctr inactive | Scp1 DSF inactive
Cc1c(C(=O)OCC[N+]2(C)CCCCC2)oc2ccccc12	Scp-1 inhibitor 89 | Scp1 confirm inactive | Scp-1 MG ctr inactive
O=[N+]([O-])c1cc2c(c3cccnc13)COCO2	Scp-1 inhibitor 62 | Scp1 confirm 52 | Scp-1 MG ctr inactive | Scp1 DSF inactive
Cc1ccc(CN2CC(C(=O)Nc3ncc(C)s3)CC2=O)cc1 (stereo unspecified)	Scp-1 inhibitor 51 | Scp1 confirm inactive | Scp-1 MG ctr inactive
O=C(Nc1nccs1)c1ccc2ccccc2n1	none
C[C@H]1CN([C@@H](C)CO)C(=O)Cc2cc(NS(=O)(=O)c3cn(C)cn3)ccc2O[C@@H]1CN(C)C(=O)Nc1ccc(F)cc1	Scp-1 inhibitor 73 | Scp1 confirm 37 | Scp-1 MG ctr inactive | Scp1 DSF inactive
Cc1nc(SCCO)c([N+](=O)[O-])[nH]1	none
Cc1cc(C(=O)OCC(=O)c2cccs2)ccc1[N+](=O)[O-]	none
Cc1ccc2c(=O)cc(C(=O)NCCc3ccc(S(N)(=O)=O)cc3)oc2c1	Scp-1 inhibitor 95 | Scp1 confirm 70 | Scp-1 MG ctr inactive | Scp1 DSF inactive
COc1cccc(S(=O)(=O)Nc2ccc(C(O)(C(F)(F)F)C(F)(F)F)cc2)c1	none (no result: Scp-1 inhibitor)
C[N+]1(CC(=O)OCCCc2ccccc2)CCCC1	Scp-1 inhibitor 62 | Scp1 confirm 82 | Scp-1 MG ctr inactive | Scp1 DSF inactive
COc1ccc(-c2noc3c2-c2nc(-c4ccccc4Cl)sc2CC3)cc1	none
COc1cc(/C=C/c2cc[n+](C)cc2)ccc1OCC(=O)Nc1ccccc1	Scp-1 inhibitor 77 | Scp1 confirm 89 | Scp-1 MG ctr inactive | Scp1 DSF inactive
O=C(Nc1cccc2nsnc12)c1ccc2c(c1)OCCO2	Scp-1 inhibitor 70 | Scp1 confirm inactive | Scp-1 MG ctr inactive
COc1cc(/C=C2\SC(=S)N(NS(=O)(=O)c3ccc(C)cc3)C2=O)cc(OC)c1OC	none
C/C(=N\Nc1ccc(C(F)(F)F)cn1)c1ccc(S(=O)(=O)NCc2ccco2)cc1	Scp-1 inhibitor 58.5 | Scp1 confirm inactive | Scp-1 MG ctr inactive
O=C(Nc1ccc2c(c1)OCO2)C1CCN(Cc2cnn(-c3ccccc3)c2-n2cccc2)CC1	none
Cn1c(CNC(=O)c2ccco2)nnc1SCCOc1ccccc1	none
COc1ccc(C(=O)N/N=C/c2ccc(OC)c(CN3CCCc4ccccc43)c2)cc1	Scp-1 inhibitor 56 | Scp1 confirm inactive | Scp-1 MG ctr inactive
CCOc1ccc(C(=O)NCC(=O)NNC(=O)CN(C)S(=O)(=O)c2ccc(Cl)cc2)cc1OCC	none
C[N+]1(CCCCSc2ccc(O)cc2)CCCCC1	Scp-1 inhibitor 98 | Scp1 confirm 83 | Scp-1 MG ctr inactive | Scp1 DSF inactive
CN(C)c1ccc(/C=C(\C#N)c2ccccc2)cc1	none
